Screening results: PubChem BioAssay, The Scripps Research Institute Molecular Screening Center
Hits are enriched below; roughly 4.5% of the tested compounds scored in any of these assays.
CHO parental Ca: signal in parental CHO cells, OX1R antagonist counter-screen. parental CHO-K1, ATP-induced calcium, Fluo-8 fluorescence. inhibition, % at 5.6 µM. 330,000 tested, 0.63% active. AID 463079;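 active = inhibition above that plate's mean sample inhibition plus 3 SD, cut at about 26% in these data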;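 also: 0% = ATP-challenged DMSO wells and 100% = DMSO wells without ATP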
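Test system: untransfected parental CHO cell line. Compound: one dose, 5.6 µM nominal. Detection: intracellular calcium via Fluo-8 no-wash fluorescent dye. Measure: % inhibition. Benchmarks: ATP-challenged DMSO wells low, unchallenged DMSO wells high.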
OX1R antag-1: blocks the human orexin 1 receptor; inhibition, % at 6.6 µM; O43613; 330,000 tested, 1.8% active; OX1R-expressing cells, FRET antagonist read-out; in the data active = inhibition mostly above about 38%, no sharp cut-off; inactive = mostly below about 40%;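 also: 0% = agonist challenge alone and 100% = reference antagonist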
Target sequence (O43613 whole entry, looked up): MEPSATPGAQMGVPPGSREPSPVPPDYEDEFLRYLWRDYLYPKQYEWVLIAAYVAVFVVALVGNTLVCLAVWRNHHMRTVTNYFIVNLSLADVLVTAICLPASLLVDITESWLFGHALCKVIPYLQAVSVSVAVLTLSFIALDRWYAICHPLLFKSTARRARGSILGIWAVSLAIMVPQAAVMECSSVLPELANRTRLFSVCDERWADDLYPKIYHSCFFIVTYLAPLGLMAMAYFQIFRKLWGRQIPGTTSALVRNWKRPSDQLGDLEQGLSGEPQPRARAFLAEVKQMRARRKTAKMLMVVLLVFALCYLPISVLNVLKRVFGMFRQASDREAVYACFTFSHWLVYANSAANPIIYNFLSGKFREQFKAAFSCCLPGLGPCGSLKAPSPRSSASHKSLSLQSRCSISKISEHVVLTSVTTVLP
TAAR1 antag: human TAAR1 antagonism; 360,000 tested, 1.5% active; inhibition, % at 3 µM; CHO RD-HGA16 TAAR1, Fluo-8 calcium fluorescence, antagonist;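 active = inhibition above a per-plate cutoff, the mean inhibition of test compounds on that plate plus 3 SD, cut at about 49% in these data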;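 also: 0% = DMSO plus EC80 beta-PEA response and 100% = DMSO alone without agonist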
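Test system: RD-HGA16 CHO cells with stable hTAAR1 and Gα16 / Probe or stimulus: EC80 β-phenethylamine stimulus / Times: seeding 17-24 h prior, 75-min 37 °C, 30-min RT dye loading / Detection: Fluo-8 calcium-sensitive fluorescence / Read-out basis: % inhibition scaled between DMSO and EC80 PEA controls / Repeats: singlicate, one well per test compound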
GPR7 antag: antagonists of human GPR7 (neuropeptides B/W receptor 1) | 290,000 tested, 1.1% active | AID 1861 | inhibition, % at 4.4 µM | P48145 | GPR7-expressing cells, fluorescence antagonist assay; in the data active = inhibition above about 16%, passing the limit was not always enough;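 also: cells stimulated with the agonist NPW; 0% = agonist with vehicle and 100% = vehicle without agonist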
OX1R antag-2: antagonists of human orexin 1 receptor; 330,000 tested, 0.43% active; CHO/OX1R cells, Fluo-8 calcium fluorescence, orexin A; inhibition, % at 5 µM; O43613; AID 434989;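 active = inhibition above its plate's threshold, mean inhibition of all tested compounds on the plate plus 3 SD, cut at about 37% in these data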;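 also: 0% = orexin A challenge wells and 100% = SB-334867-A antagonist wells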
TAAR1 agonist: human TAAR1 agonism | Q96RJ0 | CHO RD-HGA16 TAAR1, Fluo-8 calcium fluorescence; vehicle wells 0%, saturating PEA agonist 100% | activation, % at 3 µM | 360,000 tested, 0.99% active | AID 624467;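 active = activation above the mean activation of all test compounds in the run plus 3 SD, cut at about 38% in these data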
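Benchmarks: low control DMSO, high control PEA (EC100); System: CHO RD-HGA16 cells carrying human TAAR1 plus Gα16; Detection: Fluo-8 fluorescence, 5 s baseline then 140 s kinetic read; Schedule: 17-24 h plating, Fluo-8 75 min 37 °C, 30 min RT; Read-out basis: % activation from peak over basal fluorescence ratio, DMSO-to-PEA scaled.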
TAAR1 ag confirm: confirmation of human TAAR1 agonists. 2,400 tested, 82% active. activation, % at 3 µM. shares compounds with TAAR1 agonist. CHO RD-HGA16 TAAR1, Fluo-8 calcium fluorescence; scaled: DMSO 0%, maximal phenethylamine 100%;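 active = activation above a cutoff set at the run's mean compound activation plus 3 SD, cut at about 39% in these data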
Ga16 ag counter: nonselective agonism, TAAR1 counter-screen; 2,400 tested, 50% active; activation, % at 3 µM; shares compounds with TAAR1 agonist; CHO-Ga16 parental, Fluo-8 calcium fluorescence; normalized to maximal ATP response, DMSO zero;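 active = activation above the run cutoff, the mean activation over all tested wells plus 3 SD, cut at about 12% in these data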;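 also: 0% = DMSO wells and 100% = maximal ATP response on the peak over basal ratio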
TAAR1 desens: counter-screen for human TAAR1 agonists: agonists that desensitize TAAR1. shares compounds with TAAR1 agonist. CHO RD-HGA16 hTAAR1, Fluo-8 calcium, beta-PEA response inhibition. inhibition, % at 3 µM. 2,400 tested, 46% active. AID 651951;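 active = inhibition above the run cutoff, the mean inhibition of all test compounds plus 3 SD, cut at about 49% in these data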;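 also: beta-PEA stimulus applied at its EC80; loss of beta-PEA calcium signal after compound pretreatment read as receptor desensitization; 0% = DMSO with beta-PEA at EC80 and 100% = DMSO alone without agonist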
Ga16 nonsel ant: counter-screen for TAAR1 agonists: nonselective Ga16 antagonists; 2,400 tested, 39% active; shares compounds with TAAR1 agonist; CHO-Ga16 ATP-induced calcium, Fluo-8 fluorescence; inhibition, % at 3 µM; AID 651952;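 active = inhibition above the plate's mean compound inhibition plus 3 SD, computed per plate, cut at about 22% in these data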;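 also: 0% = EC80 ATP with DMSO and 100% = DMSO wells without ATP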
* hit, by the source's call; x = no result shown.

SMILES	CHO parental Ca	OX1R antag-1	TAAR1 antag	GPR7 antag	OX1R antag-2	TAAR1 agonist	TAAR1 ag confirm	Ga16 ag counter	TAAR1 desens	Ga16 nonsel ant
COc1ccc(CNCCc2ccc(Cl)cc2)c(OC)c1OC	-18	11	-25	12	-18	65*	76*	25*	39	9
CCOC(=O)[C@]12Cc3cc4ccccc4cc3[C@H]1N(Cc1ccccc1)C(=O)c1cc(OC)ccc12	x	x	-50	x	x	1	x	x	x	x
Cc1ccc(OCC(=O)N2CCN(C3CCC(c4ccccc4)CC3)CC2)cc1 (configuration not stated)	-31	0	-9	-8	-26	-1	x	x	x	x
Clc1cccc(N2Cc3cc(-c4ccccc4)ccc3-n3nncc3C2)c1	x	x	-20	x	x	1	x	x	x	x
COC(=O)C1=C(c2cc3ccccc3o2)C[C@@H]2CC[C@H]1N2C(=O)NCc1ccc(F)cc1	-6	32	-8	x	-25	11	x	x	x	x
Cc1cc(C)c(C(=O)N2CCC3(CC2)OCCO3)c(C)c1	-15	10	1	-5	-1	-1	x	x	x	x
O=C1NC(=O)N(c2ccc(Cl)cc2)C(=O)/C1=C\c1ccc(Sc2nc3ccccc3[nH]2)o1	19	17	34	-3	4	60*	6	7	17	20
Fc1ccc(CCNCc2ccccc2Cl)cc1	-15	7	-18	-9	-14	64*	62*	8	24	6
O=C1NC(=S)NC(=O)C1=Cc1cccc2cc3ccccc3cc12	x	x	-7	4	x	1	x	x	x	x
Cc1cc(N2CCNC[C@@H]2C)ccc1N1CCN[C@@H](C)C1	x	x	9	x	x	0	x	x	x	x
COc1cccc(CNCCc2cccc(F)c2)c1OC	-15	4	-10	-4	-36	66*	77*	1	44	9
CCCCN1C(=O)NC(=O)C2(Cc3c(nc4ccccn4c3=O)N3CCc4ccccc4C32)C1=O (configuration not stated)	-5	1	24	-11	-27	61*	90*	33*	40	11
CNc1ccc2oc(C[C@H]3O[C@@]4(CC[C@H]3C)O[C@H]([C@H](C)C(=O)c3ccc[nH]3)[C@H](C)C[C@H]4C)nc2c1C(=O)O	59*	20	106*	x	67*	198*	184*	146*	107*	101*
COc1cc(CCN)ccc1O	-9	9	31	x	-10	90*	87*	4	67*	7
CC1(C)OC(c2ccccc2)=C/C(=C/C=C2C(=O)NC(=O)NC2=O)O1	6	25	70*	-15	22	98*	10	21*	31	33*
CN1/C(=C\C=C2C(=O)NC(=O)NC2=O)C(C)(C)c2ccccc21	41*	112*	34	6	35	86*	21	27*	22	25*
COc1cc(O)cc2c1C(=O)O[C@@H](C)CCCC(=O)CCCCC2	-19	10	19	29	-24	62*	30	10	10	18
CCOC(=O)[C@]12Cc3cc(OC)ccc3[C@H]1N(C(C)C)C(=O)c1cc(OC)ccc12	x	x	-44	x	x	-2	x	x	x	x
N[C@H](CO)Cc1ccccc1	x	x	14	x	x	52*	74*	1	37	9
CC[C@]12CCN(CC3(O)CC3)[C@H](Cc3ccc(O)cc31)C2(C)C	x	x	14	x	x	3	x	x	x	x
O=C1NC(=O)N(Cc2ccc(F)cc2)C(=O)/C1=C\C=C\c1ccco1	2	3	30	-5	3	17	x	x	x	x
CN1CC(C(=O)c2ccccc2)C(c2ccccc2)C1 (configuration not stated)	-12	13	-31	-5	-33	55*	76*	3	28	7
COc1ccc(CN2CCN(C(=O)COc3cccc(C)c3)CC2)c(OC)c1	x	x	-5	7	x	4	x	x	x	x
NS(=O)(=O)c1ccc(-c2ccc(C=C3C(=O)NC(=O)NC3=O)o2)cc1	-1	27	2	-4	-2	6	x	x	x	x
c1ccc2[nH]c(CCN3CCCCC3)nc2c1	x	x	-8	x	x	2	x	x	x	x
CC(=O)OC1CCC2(C)C(CCC3C4CC(N5CC5)C(C(C)=O)C4(C)CC(=O)C32)C1 (configuration not stated)	x	x	-3	x	x	-1	x	x	x	x
